pIC50: −log10 of the molar value.
Key:
[1] = target: T1, Phosphotyrosine protein phosphatase (Mycobacterium tuberculosis, UniProt A0A045ISB3); assay: Inhibition of Mycobacterium tuberculosis His-tagged PtpB expressed in Escherichia coli Rosetta 2 (DE3) using pNPP as substrate after 30 mins by spectrophotometric method
T1 sequence (A0A045ISB3 whole entry): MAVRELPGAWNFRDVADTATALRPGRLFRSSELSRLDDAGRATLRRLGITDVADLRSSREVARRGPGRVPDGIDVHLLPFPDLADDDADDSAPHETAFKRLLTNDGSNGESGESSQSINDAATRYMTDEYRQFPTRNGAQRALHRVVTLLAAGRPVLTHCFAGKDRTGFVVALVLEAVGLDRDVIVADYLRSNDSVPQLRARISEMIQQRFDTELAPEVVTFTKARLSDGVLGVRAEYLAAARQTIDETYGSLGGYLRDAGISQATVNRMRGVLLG

[2] = target: T2, Tyrosine-protein phosphatase non-receptor type 5 (Homo sapiens, UniProt P54829); assay: Inhibition of human PTPN5 expressed in Escherichia coli Rosetta 2 (DE3) using pNPP as substrate after 45 mins by spectrophotometric method
T2 sequence (P54829 whole entry): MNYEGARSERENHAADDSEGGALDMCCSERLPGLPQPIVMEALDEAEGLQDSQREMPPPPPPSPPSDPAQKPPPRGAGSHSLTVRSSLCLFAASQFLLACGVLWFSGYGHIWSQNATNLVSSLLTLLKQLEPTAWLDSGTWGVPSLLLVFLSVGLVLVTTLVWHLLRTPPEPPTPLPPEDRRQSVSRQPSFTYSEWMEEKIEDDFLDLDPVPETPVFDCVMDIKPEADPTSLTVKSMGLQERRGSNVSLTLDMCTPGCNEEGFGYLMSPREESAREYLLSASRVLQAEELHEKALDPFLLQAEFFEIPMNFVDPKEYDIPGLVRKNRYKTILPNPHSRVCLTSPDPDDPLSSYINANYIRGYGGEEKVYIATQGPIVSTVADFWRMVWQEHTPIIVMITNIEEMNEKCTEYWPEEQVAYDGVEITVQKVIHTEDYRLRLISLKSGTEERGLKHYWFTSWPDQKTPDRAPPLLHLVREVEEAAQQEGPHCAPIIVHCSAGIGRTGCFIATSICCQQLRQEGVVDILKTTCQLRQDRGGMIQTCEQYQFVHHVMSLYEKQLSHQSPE

[3] = tested on: Mycobacterium tuberculosis; assay: Antitubercular activity against Mycobacterium tuberculosis H37Rv after 5 days at 200 uM relative to control; type: functional; details: 120 h
Method in brief: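 M. tuberculosis grown in liquid culture with compound at a fixed 200 μM for 5 days. Growth inhibition expressed as percent of control.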

[4] = target: T3, Tyrosine-protein phosphatase non-receptor type 2 (Homo sapiens, UniProt P17706); assay: Inhibition of human PTPN2 expressed in Escherichia coli Rosetta 2 (DE3) using pNPP as substrate after 45 mins by spectrophotometric method
T3 sequence (P17706 whole entry): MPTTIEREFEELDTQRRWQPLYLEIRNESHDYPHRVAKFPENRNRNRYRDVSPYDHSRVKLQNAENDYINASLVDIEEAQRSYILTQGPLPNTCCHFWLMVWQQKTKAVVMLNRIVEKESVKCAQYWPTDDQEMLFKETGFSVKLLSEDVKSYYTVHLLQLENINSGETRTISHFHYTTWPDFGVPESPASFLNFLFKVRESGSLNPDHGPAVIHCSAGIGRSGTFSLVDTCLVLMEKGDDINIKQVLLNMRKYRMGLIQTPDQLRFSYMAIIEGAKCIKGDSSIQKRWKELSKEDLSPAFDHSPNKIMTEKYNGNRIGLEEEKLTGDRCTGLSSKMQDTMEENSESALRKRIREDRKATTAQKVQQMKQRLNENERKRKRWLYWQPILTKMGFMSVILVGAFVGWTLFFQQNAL

[5] = target: T4, Tyrosine-protein phosphatase non-receptor type 1 (Homo sapiens, UniProt P18031); assay: Inhibition of human PTPN1 expressed in Escherichia coli Rosetta 2 (DE3) using pNPP as substrate after 45 mins by spectrophotometric method
T4 sequence (P18031 whole entry): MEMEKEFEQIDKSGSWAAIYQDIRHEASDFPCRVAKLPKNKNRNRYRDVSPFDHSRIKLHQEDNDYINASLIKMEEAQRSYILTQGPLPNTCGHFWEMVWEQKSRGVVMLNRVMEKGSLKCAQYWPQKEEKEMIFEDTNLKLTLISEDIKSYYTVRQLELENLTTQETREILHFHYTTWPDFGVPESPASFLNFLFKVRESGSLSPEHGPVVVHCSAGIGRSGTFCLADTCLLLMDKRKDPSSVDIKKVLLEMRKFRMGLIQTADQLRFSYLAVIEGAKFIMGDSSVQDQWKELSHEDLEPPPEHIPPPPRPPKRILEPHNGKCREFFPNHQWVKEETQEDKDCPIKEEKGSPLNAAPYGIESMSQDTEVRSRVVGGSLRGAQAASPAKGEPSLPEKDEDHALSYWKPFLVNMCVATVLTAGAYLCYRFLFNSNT

SMILES | pIC50 [1] | pIC50 [2] | inhibition at 200 µM [3] [%] | pIC50 [4] | pIC50 [5]
C=Cc1ccc(S(=O)(=O)Nc2ccc(-c3nc4cc(NS(=O)(=O)c5ccc(Cl)s5)ccc4o3)cc2)cc1 | 5.30 | 4.89 | 14 | 4.85 | 5.00
COc1ccc(S(=O)(=O)Nc2ccc(-c3nc4cc(NS(=O)(=O)c5ccc(OC)cc5)ccc4o3)cc2)cc1 | 4.92 | 4.82 | 0 | 4.80 | 4.85
O=S(=O)(Nc1ccc(-c2nc3cc(NS(=O)(=O)c4ccc(Cl)s4)ccc3o2)cc1)c1ccc(Cl)c(Cl)c1 | 5.64 | 5.01 | 0 | 4.92 | 5.16
O=S(=O)(Nc1ccc(-c2nc3cc(NS(=O)(=O)c4ccc(Cl)s4)ccc3o2)cc1)c1ccc(Cl)c(C(F)(F)F)c1 | 5.70 | 4.92 | 0 | 4.89 | 5.12
O=S(=O)(Nc1ccc(-c2nc3cc(NS(=O)(=O)c4ccc(Cl)s4)ccc3o2)cc1)c1ccc(Cl)s1 | 5.64 | 4.82 | 41 | 4.60 | 4.96
C=Cc1ccc(S(=O)(=O)Nc2ccc3oc(-c4ccc(NS(=O)(=O)c5ccc(Cl)s5)cc4)nc3c2)cc1 | 5.41 | 4.92 | 10 | 4.92 | 5.14
O=S(=O)(Nc1ccc(-c2nc3cc(NS(=O)(=O)c4ccccc4C(F)(F)F)ccc3o2)cc1)c1ccccc1C(F)(F)F | 5.09 | 4.82 | 35 | 4.66 | 4.85
O=S(=O)(Nc1ccc(-c2nc3cc(NS(=O)(=O)c4cccc5nsnc45)ccc3o2)cc1)c1cccc2nsnc12 | 5.15 | 4.77 | 0 | 4.77 | 5.00
O=S(=O)(Nc1ccc(-c2nc3cc(NS(=O)(=O)c4ccc(Cl)s4)ccc3o2)cc1)c1ccc(Br)cc1 | 5.28 | 5.06 | 0 | 4.96 | 5.06
O=c1ccc2cc(S(=O)(=O)Nc3ccc4oc(-c5ccc(NS(=O)(=O)c6ccc(Cl)s6)cc5)nc4c3)ccc2o1 | 5.39 | 4.96 | 18 | 5.03 | 4.89
COc1ccc(S(=O)(=O)Nc2ccc3oc(-c4ccc(NS(=O)(=O)c5ccc(Cl)s5)cc4)nc3c2)cc1 | 5.02 | 4.80 | 41 | 4.62 | 4.92
O=C(O)c1ccccc1S(=O)(=O)Nc1ccc(-c2nc3cc(NS(=O)(=O)c4ccccc4C(=O)O)ccc3o2)cc1 | 5.38 | < 4.00 | 22 | < 4.00 | < 4.00
O=[N+]([O-])c1cc(S(=O)(=O)Nc2ccc(-c3nc4cc(NS(=O)(=O)c5ccc(Cl)s5)ccc4o3)cc2)ccc1Cl | 5.40 | 4.82 | 29 | 4.74 | 5.10
O=S(=O)(Nc1ccc(-c2nc3cc(NS(=O)(=O)c4ccc5ncsc5c4)ccc3o2)cc1)c1ccc2ncsc2c1 | 4.70 | 4.70 | 0 | 4.92 | 5.15
O=S(=O)(Nc1ccc(-c2nc3cc(NS(=O)(=O)C(F)(F)F)ccc3o2)cc1)C(F)(F)F | 4.38 | < 4.00 | 28 | < 4.00 | < 4.00
O=S(=O)(Nc1ccc2oc(-c3ccc(NS(=O)(=O)c4ccc(Cl)s4)cc3)nc2c1)c1ccc2ncsc2c1 | 5.44 | 4.96 | 50 | 5.03 | 4.92
COC(=O)c1ccc(S(=O)(=O)Nc2ccc(-c3nc4cc(NS(=O)(=O)c5ccc(C(=O)OC)cc5)ccc4o3)cc2)cc1 | 4.96 | 4.66 | 0 | 4.77 | 4.96
O=S(=O)(Nc1ccc(-c2nc3cc(NS(=O)(=O)c4ccc(Cl)s4)ccc3o2)cc1)c1ccc2ccccc2c1 | 5.41 | 4.96 | 0 | 4.89 | 5.16
O=S(=O)(Nc1ccc2oc(-c3ccc(NS(=O)(=O)c4ccc(Cl)s4)cc3)nc2c1)c1cccc(C(F)(F)F)c1 | 5.15 | 4.80 | 0 | 4.70 | 4.89
COc1ccc(S(=O)(=O)Nc2ccc(-c3nc4cc(NS(=O)(=O)c5ccc(Cl)s5)ccc4o3)cc2)cc1 | 4.96 | 4.80 | 25 | 4.80 | 4.96
O=S(=O)(Nc1ccc(-c2nc3cc(NS(=O)(=O)c4cccc5ccccc45)ccc3o2)cc1)c1cccc2ccccc12 | 5.68 | 5.31 | 0 | 4.60 | 5.49
COc1ccc(Cl)cc1S(=O)(=O)Nc1ccc(-c2nc3cc(NS(=O)(=O)c4ccc(Cl)s4)ccc3o2)cc1 | 5.47 | 4.96 | 33 | 4.80 | 5.19
O=S(=O)(Nc1ccc2oc(-c3ccc(NS(=O)(=O)c4ccc(Cl)s4)cc3)nc2c1)c1ccc(Br)cc1 | 5.39 | 4.92 | 28 | 4.85 | 5.16
O=S(=O)(Nc1ccc(-c2nc3cc(NS(=O)(=O)c4ccc(Br)cc4)ccc3o2)cc1)c1ccc(Br)cc1 | 5.44 | 4.96 | 0 | 4.74 | 4.96
O=S(=O)(Nc1ccc2oc(-c3ccc(NS(=O)(=O)c4ccc(Cl)s4)cc3)nc2c1)c1ccc2ccccc2c1 | 5.27 | 5.11 | 0 | 5.13 | 5.10
O=C(O)c1ccc(S(=O)(=O)Nc2ccc(-c3nc4cc(NS(=O)(=O)c5ccc(C(=O)O)cc5)ccc4o3)cc2)cc1 | 4.92 | < 4.00 | 10 | < 4.00 | < 4.00
O=S(=O)(Nc1ccc(-c2nc3cc(NS(=O)(=O)c4ccc(C(F)(F)F)cc4)ccc3o2)cc1)c1ccc(C(F)(F)F)cc1 | 5.55 | 5.10 | 0 | 4.89 | 5.19
O=S(=O)(Nc1ccc(-c2nc3cc(NS(=O)(=O)c4ccc(Cl)s4)ccc3o2)cc1)c1cccc(C(F)(F)F)c1 | 5.52 | 4.80 | 36 | 4.80 | 4.92
O=S(=O)(Nc1ccc2oc(-c3ccc(NS(=O)(=O)c4ccc(Cl)s4)cc3)nc2c1)c1ccc(F)c(C(F)(F)F)c1 | 5.24 | 4.85 | 0 | 4.70 | 4.96

Reference: ChEMBL document CHEMBL4387722
